15 compounds from ChEMBL document CHEMBL1138837, “Structure-activity study on the Phe side chain arrangement of endomorphins using conformationally constrained analogues” (J Med Chem, 2004) can be followed below.

A short description of data set [1]: Half-life in rat brain homogenate. It counts as ADME. The procedure, abridged:
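Peptide from a 1 mM stock in 50 mM Tris-HCl, pH 7.4, was incubated at 37 °C with rat brain homogenate (5.4 mg/mL protein). Timed aliquots were acidified with 0.1 M HCl, centrifuged, and analysed by RP-HPLC with UV detection at 216 nm. The rate constant came from ln(A/A0) versus time (at least five points). Half-life assumed pseudo-first-order kinetics, from 3–5 measurements.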

Data set [2] is filed under the species Rattus norvegicus. Kind of data set: In vitro percent maximal stimulation of [35S]GTP-gamma-S, binding by the compound in rat brain membranes. It is filed as functional. The following applies: Membrane. The procedure, abridged: (§1)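 Rat brain membranes (about 10 µg protein) with 0.05 nM [35S]GTPγS, 100 µM GDP and compound at 10^-9–10^-5 M, in Tris-EGTA buffer (1 mM EGTA, 3 mM MgCl2, NaCl, pH 7.4), at 30 °C for 60 min. Basal binding was measured without compound; nonspecific binding with 100 µM GTPγS. GF/B filtration was used, with three experiments in triplicate. Stimulation is expressed as percent of specific binding.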

The species named for data set [3] is Rattus norvegicus. Kind of data set: In vitro effective dose against [35S]GTP-gamma-S, binding to rat brain membranes. It counts as functional. The following applies: Membrane. The procedure, abridged:
as §1

Data set [4] has as its target T1, Mu-type opioid receptor (Rattus norvegicus, UniProt P33535). Kind of data set: Displacement of [3H]endomorphin-2 from Opioid receptor mu 1 of rat brain membranes. It is filed as cell membranes, Membrane.
Data set [5] addresses T1, Mu-type opioid receptor. Kind of data set: Displacement of [3H]DAMGO from Opioid receptor mu 1 of rat brain membranes. It counts as cell membranes, Membrane.
For data set [6], the target named is Mu-type opioid receptor (Mus musculus, UniProt P42866). Kind of data set: Inhibition of Mu opioid receptor of mouse vas deferens. The procedure, abridged: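 Mouse vas deferens in Mg-free Krebs at 31 °C, 0.1 g initial tension, equilibrated 30 min under electrical stimulation. Inhibition of evoked contractions was measured with noncumulative dose–response curves, and IC50 was obtained by sigmoidal fitting.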

Data set [7] has as its target Mu-type opioid receptor (Cavia porcellus, UniProt P97266). Kind of data set: Inhibition of Opioid receptor mu 1 of guinea pig ileum. It is filed as tissue-based. In a few lines:
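Guinea pig ileum in Krebs solution at 37 °C, initial tension 0.8 g, equilibrated 60 min under electrical stimulation. Electrically evoked contractions were inhibited, using noncumulative dose–response curves, with IC50 from sigmoidal curve fitting.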

For data set [8], the target named is Delta-type opioid receptor (Rattus norvegicus, UniProt P33533). Kind of data set: Displacement of [3H]Ile5,6-deltorphin II from opioid receptor delta 1 of rat brain membranes. It counts as cell membranes, Membrane.
For data set [9], the target named is T1, Mu-type opioid receptor. Kind of data set: In vitro binding affinity towards Opioid receptor mu 1 in rat brain membranes. It counts as cell membranes. The procedure, abridged:
(§2)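 Wistar rat brain membranes without cerebellum (300–500 µg protein) in 50 mM Tris-HCl, pH 7.4, for competition binding. Incubation was stopped by vacuum filtration on GF/C filters, with two ice-cold buffer washes, then scintillation counting. Nonspecific binding was defined with 10 µM naloxone. Each assay was run in duplicate and repeated at least three times, with nonlinear least-squares fitting.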

Data set [10] deals with T1, Mu-type opioid receptor. Kind of data set: Affinity for Opioid receptor mu 1 in rat brain membranes. It is filed as cell membranes. The procedure, abridged:
as §2

The structures appear in SMILES notation. Residues, ends and D or L forms follow the SMILES beside them.

Sequence of Delta-type opioid receptor (P33533 whole entry): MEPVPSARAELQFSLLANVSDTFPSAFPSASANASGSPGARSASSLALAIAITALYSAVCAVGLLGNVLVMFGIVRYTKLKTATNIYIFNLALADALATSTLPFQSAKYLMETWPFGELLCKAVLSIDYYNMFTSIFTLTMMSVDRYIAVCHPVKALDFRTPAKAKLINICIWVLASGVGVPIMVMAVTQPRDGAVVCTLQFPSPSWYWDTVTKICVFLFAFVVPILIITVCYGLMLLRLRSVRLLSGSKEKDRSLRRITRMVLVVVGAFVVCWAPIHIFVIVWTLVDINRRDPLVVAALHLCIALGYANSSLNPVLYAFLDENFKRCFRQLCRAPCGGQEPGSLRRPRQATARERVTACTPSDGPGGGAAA
Sequence of Mu-type opioid receptor (Mus musculus, UniProt P42866) (P42866 whole entry): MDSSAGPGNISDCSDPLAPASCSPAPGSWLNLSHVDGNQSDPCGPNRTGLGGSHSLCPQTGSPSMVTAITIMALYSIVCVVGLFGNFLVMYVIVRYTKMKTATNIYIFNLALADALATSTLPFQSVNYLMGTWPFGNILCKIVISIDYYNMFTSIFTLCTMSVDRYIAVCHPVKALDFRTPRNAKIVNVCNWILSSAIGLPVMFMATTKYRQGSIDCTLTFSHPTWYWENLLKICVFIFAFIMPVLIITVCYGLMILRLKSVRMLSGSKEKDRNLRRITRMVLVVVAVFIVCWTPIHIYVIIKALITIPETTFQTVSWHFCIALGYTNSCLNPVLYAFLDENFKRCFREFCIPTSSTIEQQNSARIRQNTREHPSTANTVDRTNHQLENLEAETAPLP
Sequence of Mu-type opioid receptor (Cavia porcellus, UniProt P97266) (P97266 whole entry): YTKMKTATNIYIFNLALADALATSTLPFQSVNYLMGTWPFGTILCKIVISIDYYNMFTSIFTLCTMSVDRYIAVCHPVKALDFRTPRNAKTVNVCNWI
T1 sequence (P33535 whole entry): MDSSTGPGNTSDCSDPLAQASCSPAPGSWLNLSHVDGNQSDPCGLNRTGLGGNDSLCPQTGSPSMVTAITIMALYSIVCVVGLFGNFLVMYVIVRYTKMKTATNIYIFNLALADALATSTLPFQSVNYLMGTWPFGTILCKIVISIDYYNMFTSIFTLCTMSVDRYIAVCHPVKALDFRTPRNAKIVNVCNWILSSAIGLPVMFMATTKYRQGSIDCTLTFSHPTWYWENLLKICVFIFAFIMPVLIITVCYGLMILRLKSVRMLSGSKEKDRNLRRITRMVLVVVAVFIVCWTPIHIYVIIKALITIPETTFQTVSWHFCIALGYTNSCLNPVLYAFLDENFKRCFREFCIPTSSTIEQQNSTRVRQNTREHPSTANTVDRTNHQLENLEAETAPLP

For `NC(=O)[C@H](Cc1ccccc1)NC(=O)[C@H](Cc1ccccc1)NC(=O)[C@@H]1CCCN1C(=O)[C@@H](N)Cc1ccc(O)cc1` [ENDOMORPHIN 2], the half-life in [1] was 3.8 min. In addition, the Max stimulation in the data set filed under Rattus norvegicus [2] amounted to 213%.

On to `NC(=O)[C@H](Cc1ccccc1)NC(=O)[C@H](Cc1c[nH]c2ccccc12)NC(=O)[C@@H]1CCCN1C(=O)[C@@H](N)Cc1ccc(O)cc1` [ENDOMORPHIN-1], for which the half-life in data set [1] came out at 4.9 min. Further, the Max stimulation in the data set filed under Rattus norvegicus [2] was found to be 237%. The compound further displayed an ED50 in the data set filed under Rattus norvegicus [3] of 289 nM.

In the case of `C[C@@H](c1ccccc1)[C@@H](NC(=O)[C@H](Cc1c[nH]c2ccccc12)NC(=O)[C@@H]1CCCN1C(=O)[C@@H](N)Cc1ccc(O)cc1)C(N)=O`, the figures for the Ki on Mu-type opioid receptor [4] and on Mu-type opioid receptor [5] were 47 nM and 107 nM, respectively. Moreover, in the data set filed under Rattus norvegicus [2], the Max stimulation was 124%. Moreover, in the data set filed under Rattus norvegicus [3], the ED50 amounted to 784 nM.

As for `C[C@H](c1ccccc1)[C@@H](NC(=O)[C@H](Cc1c[nH]c2ccccc12)NC(=O)[C@@H]1CCCN1C(=O)[C@@H](N)Cc1ccc(O)cc1)C(N)=O`, the Ki on Mu-type opioid receptor [4] turned out to be 43.6 nM; on Mu-type opioid receptor [5] it was 45.3 nM. Further, the Max stimulation in the data set listed under Rattus norvegicus [2] turned out to be 114%. The compound further registered an ED50 in the data set filed under Rattus norvegicus [3] of 1490 nM.

As to `C[C@H](c1ccccc1)[C@@H](NC(=O)[C@H](Cc1ccccc1)NC(=O)[C@@H]1CCCN1C(=O)[C@@H](N)Cc1ccc(O)cc1)C(N)=O`, the IC50 at Mu-type opioid receptor [6] is more than 10000 nM; against Mu-type opioid receptor [7], 816 nM. For the same compound, the inhibition constant Ki at Mu-type opioid receptor [4] turned out to be 127 nM; on Mu-type opioid receptor [5] it was 250 nM; in data set [8], 5180 nM. This compound showed a Max stimulation in the data set filed under Rattus norvegicus [2] of 108%. In addition, the ED50 in the data set listed under Rattus norvegicus [3] was found to be 104 nM.

`N[C@@H](Cc1ccc(O)cc1)C(=O)N1CCC[C@H]1C(=O)N[C@@H](Cc1ccccc1)C(=O)O` (H-Tyr-Pro-Phe-OH) came in with an IC50 on Mu-type opioid receptor [9] of 161 nM. Besides, on Mu-type opioid receptor [10], the Ki came out at 46.3 nM.

`C[C@H](c1ccccc1)[C@@H](NC(=O)[C@@H]1CCCN1C(=O)[C@@H](N)Cc1ccc(O)cc1)C(=O)N[C@@H](Cc1ccccc1)C(N)=O` gave a Ki in [8] of 6760 nM. This compound also showed a Max stimulation in the data set filed under Rattus norvegicus [2] of 105%. For the same compound, the ED50 in the data set listed under Rattus norvegicus [3] is 7.7 nM.

Turning to `C[C@@H](c1ccccc1)[C@@H](NC(=O)[C@H](Cc1ccccc1)NC(=O)[C@@H]1CCCN1C(=O)[C@@H](N)Cc1ccc(O)cc1)C(N)=O`, the results for the IC50 against Mu-type opioid receptor [6] and on Mu-type opioid receptor [7] were more than 10000 nM and 589 nM, respectively. Further, the Ki on Mu-type opioid receptor [4] is 47.7 nM; on Mu-type opioid receptor [5], 104 nM; in [8] it was more than 10000 nM. The compound further yielded a Max stimulation in the data set filed under Rattus norvegicus [2] of 115%. In the data set filed under Rattus norvegicus [3], this compound returned an ED50 of 572 nM.

`C[C@@H](c1ccccc1)[C@@H](NC(=O)[C@@H]1CCCN1C(=O)[C@@H](N)Cc1ccc(O)cc1)C(=O)N[C@@H](Cc1ccccc1)C(N)=O` had an inhibitory constant (Ki) in [8] of more than 10000 nM. This compound also displayed a Max stimulation in the data set listed under Rattus norvegicus [2] of 103%. Besides, the ED50 in the data set listed under Rattus norvegicus [3] worked out at 53 nM.

As to `C[C@H](c1ccccc1)[C@H](NC(=O)[C@H](Cc1ccccc1)NC(=O)[C@@H]1CCCN1C(=O)[C@@H](N)Cc1ccc(O)cc1)C(N)=O`, the IC50 at Mu-type opioid receptor [6] is 235 nM; on Mu-type opioid receptor [7], 89.9 nM. The inhibition constant (Ki) was determined as 23.4 nM at Mu-type opioid receptor [4], 69.5 nM on Mu-type opioid receptor [5] and 4900 nM in [8]. The compound also came in with a Max stimulation in the data set filed under Rattus norvegicus [2] of 132%. In addition, the ED50 in the data set listed under Rattus norvegicus [3] worked out at 455 nM.

On to `C[C@H](c1ccccc1)[C@H](NC(=O)[C@H](Cc1c[nH]c2ccccc12)NC(=O)[C@@H]1CCCN1C(=O)[C@@H](N)Cc1ccc(O)cc1)C(N)=O`, for which the Ki was 23.4 nM at Mu-type opioid receptor [4] and 26.3 nM at Mu-type opioid receptor [5]. Further, in the data set listed under Rattus norvegicus [2], the Max stimulation came out at 126%. The ED50 in the data set filed under Rattus norvegicus [3] came out at 209 nM.

With `C[C@@H](c1ccccc1)[C@H](NC(=O)[C@H](Cc1c[nH]c2ccccc12)NC(=O)[C@@H]1CCCN1C(=O)[C@@H](N)Cc1ccc(O)cc1)C(N)=O`, the Ki was determined as 0.47 nM on Mu-type opioid receptor [4] and 0.8 nM at Mu-type opioid receptor [5]. The compound further had a half-life in [1] of 10.7 min. In the data set filed under Rattus norvegicus [2], this compound registered a Max stimulation of 163%. This compound also gave an ED50 in the data set listed under Rattus norvegicus [3] of 114 nM.

As to `C[C@@H](c1ccccc1)[C@H](NC(=O)[C@@H]1CCCN1C(=O)[C@@H](N)Cc1ccc(O)cc1)C(=O)N[C@@H](Cc1ccccc1)C(N)=O`, the affinity in data set [8] corresponds to a Ki of 179 nM. In addition, the Max stimulation in the data set listed under Rattus norvegicus [2] was 160%. For the same compound, the ED50 in the data set listed under Rattus norvegicus [3] was 1610 nM.

Regarding `C[C@H](c1ccccc1)[C@H](NC(=O)[C@@H]1CCCN1C(=O)[C@@H](N)Cc1ccc(O)cc1)C(=O)N[C@@H](Cc1ccccc1)C(N)=O`, in [8], the Ki was more than 10000 nM. In the data set listed under Rattus norvegicus [2], this compound yielded a Max stimulation of 146%. In the data set listed under Rattus norvegicus [3], this compound yielded an ED50 of 1800 nM.

Consider `C[C@@H](c1ccccc1)[C@H](NC(=O)[C@H](Cc1ccccc1)NC(=O)[C@@H]1CCCN1C(=O)[C@@H](N)Cc1ccc(O)cc1)C(N)=O`, for which the values for the IC50 against Mu-type opioid receptor [6] and at Mu-type opioid receptor [7] were 9.15 nM and 3.46 nM, respectively. The results for the Ki (at Mu-type opioid receptor [4]; at Mu-type opioid receptor [5]; in data set [8]) were 0.97 nM, 1.67 nM and 6360 nM, respectively. The half-life in data set [1] was determined as 16.1 min. In the data set filed under Rattus norvegicus [2], this compound displayed a Max stimulation of 148%. Also, in the data set listed under Rattus norvegicus [3], the ED50 was 139 nM.
